Results of several laboratories.
Read-out: cell growth or viability

Cc1cc(N(CCO)CCO)ccc1C=O
IC50 (A498): > 10 µg/mL

N.N.[Cl][Pt][Cl]
IC50 (SW480; MTT; 48 h): 13400 nM

N.N.[Cl][Pt][Cl]
IC50 (MGC-803; MTT; 24 h): 29500 nM

CC1=C(O)C(=O)C=C2C1=CC=C1[C@@]2(C)CC[C@@]2(C)[C@@H]3C[C@](C)(C(=O)OCCCn4cc(C=O)c5ccccc54)CC[C@]3(C)CC[C@]12C
IC50 (MGC-803; MTT; 48 h): 340 nM

C[C@H]1CN(c2ccncc2NC(=O)c2ccc(F)c(-c3c(F)cccc3F)n2)C[C@@H](N)[C@@H]1O
GI50 (MM1.S; thymidine uptake; 72 h): 22 nM

Cc1cccc(-n2ncc(Cl)c(Cl)c2=O)c1
IC50 (NCI-H2030; resazurin; 96 h): 270 nM

COc1ccc2c(c1)[nH]c1c(C)nccc12
IC50 (PC-12; MTT; 48 h): 18000 nM

Cc1cc(N(CCOS(C)(=O)=O)CCOS(C)(=O)=O)ccc1C=O
IC50 (A498): 0.0463 µg/mL

CC1=C(O)C(=O)C=C2C1=CC=C1[C@@]2(C)CC[C@@]2(C)[C@@H]3C[C@](C)(C(=O)O)CC[C@]3(C)CC[C@]12C
IC50 (MGC-803; MTT; 48 h): 350 nM
